ChEMBL document CHEMBL4699391, “Conversion of amino acids to aryl/heteroaryl ethanol metabolites using human CYP2D6-expressing live baker''s yeast” (RSC Med Chem, 2020)
Active and inactive are the calls of the source.

Key:
[1] = target: BDNF/NT-3 growth factors receptor (Homo sapiens) (UniProt Q16620); assay: Induction of TrkB activation in human SH-SY5Y cells assessed as increase in phosphorylated TrkB level at 10 uM after 4 hrs by Western blot analysis; format: cell-based; details: filed as activator
[2] = target: BDNF/NT-3 growth factors receptor (Homo sapiens) (UniProt Q16620); assay: Induction of TrkB activation in human SH-SY5Y cells assessed as increase in ERK1/2 phosphorylation at 10 uM after 4 hrs by Western blot analysis; format: cell-based; details: filed as activator
[3] = tested on: N2a; assay: Neuroprotective activity against corticosterone-induced neurotoxicity in mouse N2a cells assessed as increase in cell viability at 10 uM preincubated for 24 hrs followed by corticosterone addition and measured after 24 hrs; format: functional, cell-based; details: time 48.0 hrs
In short: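 Mouse neuroblastoma N2a cells were pretreated with test compound for 24 hrs. They were then co-treated with the neurotoxin, printed as cortisone, at 400 μM for a further 24 hrs before neuroprotection was assessed. P value thresholds were ≤0.05, <0.01 and 0.001.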

[4] = target: BDNF/NT-3 growth factors receptor (Homo sapiens) (UniProt Q16620); assay: Induction of TrkB activation in human SH-SY5Y cells assessed as increase in Akt phosphorylation at 10 uM after 4 hrs by Western blot analysis; format: cell-based; details: filed as activator
[5] = tested on: SH-SY5Y; assay: Neuroprotective activity against corticosterone-induced neurotoxicity in human SH-SY5Y cells assessed as induction of BDNF neurotropic response at 10 uM preincubated for 2 hrs followed by corticosterone addition and measured after 4 hrs by ELISA; format: functional, cell-based; details: time 6.0 hrs
[6] = tested on: SH-SY5Y; assay: Neuroprotective activity against corticosterone-induced neurotoxicity in human SH-SY5Y cells assessed as induction of BDNF neurotropic response at 5 nM preincubated for 2 hrs followed by corticosterone addition and measured after 4 hrs by ELISA; format: functional, cell-based; details: time 6.0 hrs
[7] = target: BDNF/NT-3 growth factors receptor (Homo sapiens) (UniProt Q16620); assay: Induction of TrkB activation in human SH-SY5Y cells assessed as increase in ERK1/2 phosphorylation at 5 nM after 4 hrs by Western blot analysis; format: cell-based; details: filed as activator
[8] = tested on: N2a; assay: Neuroprotective activity against corticosterone-induced neurotoxicity in mouse N2a cells assessed as increase in cell viability at 5 nM preincubated for 24 hrs followed by corticosterone addition and measured after 24 hrs; format: functional, cell-based; details: time 48.0 hrs
[9] = target: BDNF/NT-3 growth factors receptor (Homo sapiens) (UniProt Q16620); assay: Induction of TrkB activation in human SH-SY5Y cells assessed as increase in Akt phosphorylation at 5 nM after 4 hrs by Western blot analysis; format: cell-based; details: filed as activator
[10] = target: BDNF/NT-3 growth factors receptor (Homo sapiens) (UniProt Q16620); assay: Induction of TrkB activation in human SH-SY5Y cells assessed as increase in phosphorylated TrkB level at 5 nM after 4 hrs by Western blot analysis; format: cell-based; details: filed as activator

Measured: Activity

Sequence of BDNF/NT-3 growth factors receptor (Homo sapiens) (Q16620 32-822 limits assumed): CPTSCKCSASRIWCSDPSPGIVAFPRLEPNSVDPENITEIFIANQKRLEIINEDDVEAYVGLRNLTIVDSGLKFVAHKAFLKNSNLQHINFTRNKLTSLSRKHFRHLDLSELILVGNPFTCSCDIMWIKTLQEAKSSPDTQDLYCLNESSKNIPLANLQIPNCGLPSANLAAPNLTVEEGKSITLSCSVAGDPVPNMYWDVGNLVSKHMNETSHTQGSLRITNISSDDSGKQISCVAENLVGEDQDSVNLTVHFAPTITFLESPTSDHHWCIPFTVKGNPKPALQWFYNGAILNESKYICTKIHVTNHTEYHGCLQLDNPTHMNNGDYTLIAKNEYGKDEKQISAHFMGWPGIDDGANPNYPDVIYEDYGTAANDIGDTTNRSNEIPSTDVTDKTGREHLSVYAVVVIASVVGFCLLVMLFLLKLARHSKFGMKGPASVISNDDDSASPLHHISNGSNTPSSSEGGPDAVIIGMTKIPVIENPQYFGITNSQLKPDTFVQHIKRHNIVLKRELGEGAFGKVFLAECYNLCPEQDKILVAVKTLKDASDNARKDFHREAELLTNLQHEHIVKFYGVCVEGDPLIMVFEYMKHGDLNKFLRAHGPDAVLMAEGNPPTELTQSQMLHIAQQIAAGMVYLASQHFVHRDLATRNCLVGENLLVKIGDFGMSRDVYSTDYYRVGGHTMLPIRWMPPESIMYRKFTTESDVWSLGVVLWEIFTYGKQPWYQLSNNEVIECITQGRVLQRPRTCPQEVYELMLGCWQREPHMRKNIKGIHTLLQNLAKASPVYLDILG

OCCc1ccc(O)cc1
active: [1] | [2] | [3] | [4] | [5]

O=c1cc(-c2ccccc2)oc2c(O)c(O)ccc12
active: [6] | [7] | [8] | [9] | [10]

OCCc1c[nH]c2ccccc12
active: [1] | [2] | [3] | [4] | [5]
